Measured values published in ChEMBL document CHEMBL1240333, “Surveying polypeptide and protein domain conformation and association with FlAsH and ReAsH” (Nat Chem Biol, 2007).
Active and inactive are the calls of the source. The calls are words filed in the database; no cut-off is given here. Peptide text beside a SMILES is read from it.

Tests used:
[1] = biological target: T1, Transcription factor Jun (Homo sapiens, UniProt P05412); experiment: Binding affinity to wild-type c-Jun homodimer at by circular dichroism spectroscopy
T1 sequence (P05412 whole entry): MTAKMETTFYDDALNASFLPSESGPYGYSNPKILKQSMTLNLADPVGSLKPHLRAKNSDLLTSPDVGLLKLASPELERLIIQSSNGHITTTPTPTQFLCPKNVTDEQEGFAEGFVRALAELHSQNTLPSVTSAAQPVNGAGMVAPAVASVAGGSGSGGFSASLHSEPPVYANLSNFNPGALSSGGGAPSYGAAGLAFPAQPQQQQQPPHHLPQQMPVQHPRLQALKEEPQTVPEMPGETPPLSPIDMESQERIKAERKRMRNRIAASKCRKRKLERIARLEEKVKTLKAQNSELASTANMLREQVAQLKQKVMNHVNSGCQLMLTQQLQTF

[2] = biological target: T1, Transcription factor Jun; experiment: Binding affinity to c-Jun homodimer containing bipartite tetracysteine motif at 25 nM
In short: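 Fluorescence titration: 25 nM FlAsH or ReAsH titrated with increasing synthetic peptide or protein domain in 100 mM Tris-HCl pH 7.8 with 3.5 mM TCEP, 1 mM EDT, 1 mM EDTA. Emission read at 530 ± 12.5 nm (FlAsH) or 630 ± 17.5 nm (ReAsH) after reaching equilibrium, tracked over time. Apparent Kd taken from intensity versus concentration. Points are means of ≥3 independent titrations ± s.d.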

[3] = biological target: T1, Transcription factor Jun; experiment: Binding affinity to wild type c-Jun homodimer by circular dichroism spectroscopy
[4] = biological target: T1, Transcription factor Jun; experiment: Binding affinity to c-Jun homodimer containing bipartite tetracysteine motif at 100 nM

CC[C@H](C)[C@H](NC(=O)[C@H](CCCNC(=N)N)NC(=O)[C@H](Cc1c[nH]c2ccccc12)NC(C)=O)C(=O)N[C@@H](C)C(=O)N[C@@H](CCCNC(=N)N)C(=O)N[C@@H](CC(C)C)C(=O)N[C@@H](CCC(=O)O)C(=O)N[C@@H](CCC(=O)O)C(=O)N[C@@H](CCCCN)C(=O)N[C@H](C(=O)N[C@@H](CCCCN)C(=O)N[C@H](C(=O)N[C@@H](CC(C)C)C(=O)N[C@@H](CCCCN)C(=O)N[C@@H](C)C(=O)N[C@@H](CCC(N)=O)C(=O)N[C@@H](CC(N)=O)C(=O)N[C@@H](CO)C(=O)N[C@@H](CCC(=O)O)C(=O)N[C@@H](CC(C)C)C(=O)N[C@@H](C)C(=O)N[C@@H](CO)C(=O)N[C@H](C(=O)N[C@@H](C)C(=O)N[C@@H](CC(N)=O)C(=O)N[C@@H](CCSC)C(=O)N[C@@H](CC(C)C)C(=O)N[C@@H](CCCNC(=N)N)C(=O)N[C@@H](CCC(=O)O)C(=O)N[C@@H](CCC(N)=O)C(=O)N[C@H](C(=O)N[C@@H](C)C(=O)N[C@@H](CCC(N)=O)C(=O)N[C@@H](CC(C)C)C(=O)N[C@@H](CCCCN)C(=O)N[C@@H](CCC(N)=O)C(=O)N[C@@H](CCCCN)C(=O)N[C@H](C(=O)N[C@@H](CS)C(=O)N[C@@H](CS)C(N)=O)C(C)C)C(C)C)[C@@H](C)O)[C@@H](C)O)C(C)C (Ac-WRIARLEEKVKTLKAQNSELASTANMLREQVAQLKQKVCC-NH2)
Kd [1]: 10 µM | Activity [2]: Active | Activity [3]: inactive | Activity [4]: Active
